Data set [1] is described as follows: Solubility of the compound in pH 5.5 sodium acetate buffer at 10 uM. Particulars: pH 5.5, 10 µM.
Data set [2] is described as follows: Cytotoxicity against rat H9c2 cells assessed as reduction in cell viability after 72 hrs by alamar blue assay. The class given is cell-based. In short, it runs like this:
(§1)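 H9c2 or J774 cells (1 x 10^4/well) in DMEM/10% FBS preincubated 24 h, then exposed 72 h to six concentrations (0.41 to 100 µM) in triplicate, DMSO under 1%. Viability by AlamarBlue, read after 6 h at 570/600 nm; CC50 from three independent experiments; gentian violet positive control.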

Data set [3] relates to Trypanosoma cruzi. Briefly: Antitrypanosomal activity against bloodstream trypomastigote stage of Trypanosoma cruzi Y infected in monkey LLC-MK2 cells assessed as reduction in parasite motility measured after 24 hrs by neubauer chamber method. In kind it is functional, organism-based. Particulars: LLC-MK2, 24 h. In short, it runs like this: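 Y strain trypomastigotes from LLC-MK2 supernatants, 4x10^5/well, incubated 24 h at 37°C, 5% CO2 with five concentrations; viable parasites counted by motility in Neubauer chamber. Inhibition versus untreated cultures; IC50 by non-linear regression; benznidazole reference.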

In data set [4] the target is Cruzipain (Trypanosoma cruzi) (UniProt P25779). Briefly: Inhibition of recombinant Trypanosoma cruzi cruzain at 10 uM preincubated for 10 mins followed by Z-FR-AMC substrate addition measured for 5 mins at 12 secs time interval by […] relative to control. The method in brief: (§2)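 Cruzain 0.5 nM in 0.1 M sodium acetate pH 5.5, 1 mM beta-mercaptoethanol, 0.01% Triton X-100, 25 °C; 10 min preincubation, then Z-FR-AMC 2.5 µM (Km 1 µM). Fluorescence (ex 340, em 440) read continuously 5 min; initial rates versus DMSO control. Screens at 10 µM, two independent runs in triplicate; IC50 from at least seven concentrations, four-parameter fit, at least two curves.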
Chain of Cruzipain (Trypanosoma cruzi) (P25779 123-467 limits assumed): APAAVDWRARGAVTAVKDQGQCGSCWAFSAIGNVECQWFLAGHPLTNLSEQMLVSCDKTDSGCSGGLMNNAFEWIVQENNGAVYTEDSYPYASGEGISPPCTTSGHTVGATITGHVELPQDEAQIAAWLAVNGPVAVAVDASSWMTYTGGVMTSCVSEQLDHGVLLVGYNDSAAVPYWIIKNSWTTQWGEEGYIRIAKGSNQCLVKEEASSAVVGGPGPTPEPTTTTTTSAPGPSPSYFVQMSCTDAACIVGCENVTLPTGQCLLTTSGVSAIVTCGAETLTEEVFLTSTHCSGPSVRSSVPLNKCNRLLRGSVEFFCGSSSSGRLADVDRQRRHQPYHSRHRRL

Data set [5] in a line: Cytotoxicity against mouse J774 cells assessed as reduction in cell viability after 72 hrs by alamar blue assay. The class given is cell-based. The method in brief: as §1
A general note: Resazurin is reduced to fluorescent resorufin, in cell work by metabolically active cells.

The nature of data set [6]: Cytotoxicity against mouse J774 cells. In kind it is cell-based. The method in brief:
as §1

Data set [7] concerns Trypanosoma cruzi. As to the kind of experiment: Antitrypanosomal activity against Trypanosoma cruzi Y trypomastigotes infected in mouse J774 cells measured after […] by contrast phase microscopic method. In kind it is functional, organism-based.
A further data set deals with Cruzipain (Trypanosoma cruzi, UniProt P25779). Briefly: Inhibition of recombinant Trypanosoma cruzi cruzain preincubated for 10 mins followed by Z-FR-AMC substrate addition measured for 5 mins at 12 secs time interval by flow cytometry relative to control. The method in brief: as §2
Chain of Cruzipain (P25779 whole entry): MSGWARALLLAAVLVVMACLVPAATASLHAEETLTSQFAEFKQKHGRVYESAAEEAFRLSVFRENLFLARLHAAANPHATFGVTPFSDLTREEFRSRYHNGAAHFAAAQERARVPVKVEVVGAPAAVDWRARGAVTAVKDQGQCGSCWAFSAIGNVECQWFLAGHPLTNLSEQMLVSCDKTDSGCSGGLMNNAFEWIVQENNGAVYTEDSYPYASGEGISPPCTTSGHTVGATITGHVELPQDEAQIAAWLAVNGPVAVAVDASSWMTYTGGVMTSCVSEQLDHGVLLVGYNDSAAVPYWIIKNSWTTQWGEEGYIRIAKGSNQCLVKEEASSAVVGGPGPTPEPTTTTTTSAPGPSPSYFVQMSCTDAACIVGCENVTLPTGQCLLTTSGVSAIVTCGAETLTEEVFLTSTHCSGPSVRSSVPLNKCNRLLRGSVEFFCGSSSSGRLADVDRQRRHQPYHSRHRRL
Background: A flow cytometer gives signals particle by particle.

The CC50 is the concentration that lowers cell viability or growth by half. The IC50 is the concentration that inhibits the measured activity by half. The inhibition is the change of the read-out against control, counted positive when it falls.

For the molecule `C/C(=N\Nc1nc(-c2ccc3ccccc3c2)cs1)c1ccc(Cl)c(Cl)c1`, in data set [1], the solubility entry is given as “Soluble”. Further, the CC50 at 72 h in data set [2] and in data set [5] was greater than 50 µM each time. Further, the IC50 with Trypanosoma cruzi [3] was greater than 50 µM. Besides, the inhibition in data set [4] turned out to be 44%.

In data set [6], `C/C(=N\N=C(\N)S)c1ccc(Cl)c(Cl)c1` registered a CC50 greater than 100 µM. For the same molecule, in the data set with Trypanosoma cruzi [7], the concentration for half-maximal inhibition (IC50) stood at 7.1 µM.

Regarding `COc1ccc(-c2csc(N/N=C(\C)c3ccc(Cl)c(Cl)c3)n2)cc1`, the solubility result in data set [1] was “Soluble”. For the same molecule, the CC50 at 72 h in data set [2] and in data set [5] was greater than 50 µM each time. In addition, the IC50 with Trypanosoma cruzi [3] is 17.1 µM. The inhibition in data set [4] was 41%.

With `C/C(=N\Nc1nc(-c2ccc(Cl)cc2)cs1)c1ccc(Cl)c(Cl)c1`, the solubility result in data set [1] is “Soluble”. In addition, the CC50 at 72 h in data set [2] and in data set [5] was greater than 50 µM each time. Further, in the data set on Trypanosoma cruzi [3], the IC50 is greater than 50 µM. In addition, the inhibition in data set [4] is 31%.

In the case of `C/C(=N\N=c1\scc(-c2ccccc2)n1-c1ccccc1)c1ccc(Cl)c(Cl)c1`, the solubility result in data set [1] is on record as “Soluble”. In addition, the CC50 at 72 h in data set [2] and in data set [5] was greater than 50 µM throughout. The IC50 in the data set with Trypanosoma cruzi [3] is greater than 50 µM. Moreover, in data set [4], the inhibition stood at 31%.

Consider `C/C(=N\Nc1nc(C)c(C)s1)c1ccc(Cl)c(Cl)c1`, for which, in data set [1], the solubility result is “Soluble”. The results for the CC50 at 72 h in data set [2] and in data set [5] were greater than 50 µM and 41.8 µM, respectively. In addition, the figures for the IC50 on Cruzipain and in the data set on Trypanosoma cruzi [3] were 9 µM and 10.5 µM, respectively. Further, in data set [4], the inhibition came to 84%.

Consider `C/C(=N\Nc1nc(C)cs1)c1ccc(Cl)c(Cl)c1`, for which, in data set [1], the solubility entry was “Soluble”. Moreover, the CC50 at 72 h in data set [2] was determined as 26.1 µM; in data set [5], 33.7 µM. In addition, the values for the IC50 on Cruzipain and in the data set with Trypanosoma cruzi [3] were 0.6 µM and 17.1 µM, respectively. Moreover, the inhibition in data set [4] is 97%.

Take `C/C(=N\Nc1nc(-c2ccc(Cl)c(Cl)c2)cs1)c1ccc(Cl)c(Cl)c1`: in data set [1], the solubility entry is “Soluble”. In addition, the CC50 at 72 h in data set [2] and in data set [5] was greater than 50 µM throughout. Besides, in the data set with Trypanosoma cruzi [3], the IC50 is greater than 50 µM.

In the case of `C/C(=N\Nc1nc(-c2ccc(Cl)c(Cl)c2Cl)cs1)c1ccc(Cl)c(Cl)c1`, in data set [1], the solubility result is on record as “Soluble”. For the same molecule, the CC50 at 72 h in data set [2] was determined as 17 µM; in data set [5], 21.3 µM. For the same molecule, in the data set with Trypanosoma cruzi [3], the IC50 turned out to be 6 µM. In addition, the inhibition in data set [4] was 38%.

As to `C/C(=N\Nc1nc(-c2ccccc2)c(C)s1)c1ccc(Cl)c(Cl)c1`, the solubility result in data set [1] is recorded as “Soluble”. Moreover, the CC50 at 72 h in data set [2] and in data set [5] was greater than 50 µM in each case. The IC50 in the data set on Trypanosoma cruzi [3] was found to be 17.8 µM. In data set [4], the inhibition was 76%.

Take `C/C(=N\N=c1\scc(-c2ccccc2)n1C)c1ccc(Cl)c(Cl)c1`: in data set [1], the solubility entry is recorded as “Soluble”. The CC50 at 72 h in data set [2] and in data set [5] was greater than 50 µM in each case. For the same molecule, in the data set on Trypanosoma cruzi [3], the IC50 was greater than 50 µM. Also, in data set [4], the inhibition was 12%.

As for `C/C(=N\Nc1nc(-c2ccc([N+](=O)[O-])cc2)cs1)c1ccc(Cl)c(Cl)c1`, the solubility result in data set [1] is “Soluble”. For the same molecule, the CC50 at 72 h in data set [2] and in data set [5] was greater than 50 µM in each case. In addition, the IC50 with Trypanosoma cruzi [3] was greater than 50 µM.

For `CN(C)c1ccc(C(=C2C=CC(=[N+](C)C)C=C2)c2ccc(N(C)C)cc2)cc1` [GENTIAN VIOLET], the CC50 at 72 h in data set [2] is 1.5 µM.

On to `C/C(=N\Nc1nc(-c2cccc([N+](=O)[O-])c2)cs1)c1ccc(Cl)c(Cl)c1`, for which the solubility result in data set [1] is “Soluble”. Further, the CC50 at 72 h in data set [2] and in data set [5] was greater than 50 µM throughout. In addition, the IC50 with Trypanosoma cruzi [3] is greater than 50 µM.

For the molecule `C/C(=N\Nc1nc(CCl)cs1)c1ccc(Cl)c(Cl)c1`, the solubility entry in data set [1] is “Soluble”. Moreover, the CC50 at 72 h in data set [2] and in data set [5] was greater than 50 µM each time. Further, in the data set on Trypanosoma cruzi [3], the IC50 was greater than 50 µM. Besides, the inhibition in data set [4] was 50%.

For the molecule `C/C(=N\Nc1nc(-c2ccccc2)cs1)c1ccc(Cl)c(Cl)c1`, in data set [1], the solubility entry is given as “Soluble”. The CC50 at 72 h in data set [2] and in data set [5] was greater than 50 µM each time. The IC50 in the data set with Trypanosoma cruzi [3] is greater than 50 µM. Moreover, in data set [4], the inhibition was 59%.

With `C/C(=N\Nc1nc(-c2ccncc2)cs1)c1ccc(Cl)c(Cl)c1`, in data set [1], the solubility entry is listed as “Soluble”. For the same molecule, the CC50 at 72 h in data set [2] turned out to be 41.9 µM; in data set [5] it was 39.8 µM. Also, the IC50 in the data set on Trypanosoma cruzi [3] was 16.8 µM. In addition, in data set [4], the inhibition is 32%.

In the case of `C/C(=N\Nc1nc(-c2ccc(Br)cc2)c(C)s1)c1ccc(Cl)c(Cl)c1`, the solubility result in data set [1] is on record as “Soluble”. Moreover, the 50% cytotoxic concentration (CC50) at 72 h in data set [2] and in data set [5] was greater than 50 µM throughout. Moreover, the IC50 with Trypanosoma cruzi [3] came out at 19.1 µM. In data set [4], the inhibition is 74%.

`C/C(=N\Nc1nc(-c2ccc(Cl)cc2Cl)cs1)c1ccc(Cl)c(Cl)c1`: the solubility entry in data set [1] is recorded as “Soluble”. For the same molecule, the CC50 at 72 h in data set [2] and in data set [5] was greater than 50 µM in each case. Besides, the IC50 with Trypanosoma cruzi [3] was greater than 50 µM. Moreover, the inhibition in data set [4] was determined as 35%.

For `C/C(=N\Nc1nc(-c2ccc(C)cc2)cs1)c1ccc(Cl)c(Cl)c1`, the solubility result in data set [1] is reported as “Soluble”. The CC50 at 72 h in data set [2] and in data set [5] was greater than 50 µM throughout. The IC50 in the data set with Trypanosoma cruzi [3] stood at 47.7 µM. Moreover, the inhibition in data set [4] is 75%.

In the case of `C/C(=N\Nc1nc(-c2ccc(Br)cc2)cs1)c1ccc(Cl)c(Cl)c1`, the solubility entry in data set [1] is recorded as “Soluble”. For the same molecule, the CC50 at 72 h in data set [2] and in data set [5] was greater than 50 µM throughout. Also, the IC50 with Trypanosoma cruzi [3] was greater than 50 µM. For the same molecule, the inhibition in data set [4] is 43%.

With `C/C(=N\Nc1nc(-c2ccc(F)cc2)cs1)c1ccc(Cl)c(Cl)c1`, in data set [1], the solubility result is “Soluble”. In addition, the CC50 at 72 h in data set [2] and in data set [5] was greater than 50 µM in each case. Moreover, the IC50 with Trypanosoma cruzi [3] was greater than 50 µM. Moreover, the inhibition in data set [4] is 32%.

In the case of `C/C(=N\Nc1nc(-c2ccc(-c3ccccc3)cc2)cs1)c1ccc(Cl)c(Cl)c1`, in data set [1], the solubility result is “Soluble”. Also, the half-maximal cytotoxic concentration (CC50) at 72 h in data set [2] and in data set [5] was greater than 50 µM each time. For the same molecule, the IC50 in the data set on Trypanosoma cruzi [3] was greater than 50 µM. In addition, the inhibition in data set [4] is 44%.

The record behind these values is ChEMBL document CHEMBL4138128, “Structural design, synthesis and pharmacological evaluation of thiazoles against Trypanosoma cruzi” (Eur J Med Chem, 2017).
